GPR7 antag = antagonists of human GPR7 (neuropeptides B/W receptor 1); P48145; GPR7-expressing cells, fluorescence antagonist assay; inhibition, % at 4.4 µM; 290,000 tested, 1.1% active; in the data active means inhibition above about 16%, passing the limit was not always enough;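 further: cells stimulated with the agonist NPW; 0% = agonist with vehicle and 100% = vehicle without agonist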
NS3 helicase inh = inhibitors of Hepatitis C virus NS3 helicase. 290,000 tested, 0.56% active. AID 1800. NS3 helicase DNA unwinding, Cy5 molecular beacon fluorescence. inhibition, % at 10.9 µM;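 active means inhibition above the mean of all tested compounds plus 3 SD, set per campaign, cut at about 35% in these data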;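 further: 0% = DMSO wells and 100% = thioflavine S control wells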
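System: NS3 helicase fragment of HCV / Schedule: 1 h at 25 °C / Control set: DMSO alone as 0% and 110 µM thioflavine S as 100% / Reagent: Cy5/quencher beacon DNA duplex and ATP to start / Technique: Cy5 fluorescence / Replication: singlicate / Evaluation: % inhibition of end-to-start signal ratio versus controls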
pCIP destab = lowers stability of the mouse p/CIP coactivator protein; Q05BA5; F442A p/CIP-EGFP cells, EGFP fluorescence, 16 h; decrease of EGFP signal, % at 10 µM; 290,000 tested, 0.01% active;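 active means EGFP signal decrease of at least 30% at 10 µM or well 3 SD below plate mean, unless failing retest; inactive means the rest, including hits failing retest or dose response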
DNA FID counter = counter-screen for HCV NS3 helicase inhibitors: DNA intercalator displacement; DNA fluorescent intercalator displacement, fluorescence; inhibition, % at 7.9 µM; 290,000 tested, 0.17% active; AID 1845; in the data active means inhibition above about 37%;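 further: 0% = vehicle and 100% = reference compound; higher means more ethidium bromide displaced from hairpin DNA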
HCV core dimer = blocks dimerization of HCV core protein | inhibition, % at 5 µM | 300,000 tested, 0.33% active | TR-FRET GST/Flag-core106 dimerization, 1536-well;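 active means inhibition above the mean of all tested compounds plus 3 SD, set per screening campaign, cut at about 45% in these data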
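Material: GST/Flag-tagged HCV core106 proteins. Incubation: 4 h, 22.5 °C incubation. Read-out basis: inhibition (%) from 671 over 617 nm ratio. Measured by: TR-FRET, excitation 340 nm, emission 617 and 671 nm.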
GPR7 antag cf = human GPR7 antagonism, confirmation assay; GPR7-expressing cells, calcium fluorescence antagonist mode; shares compounds with GPR7 antag; inhibition, % at 4.4 µM; AID 1952; 2,400 tested, 52% active; in the data active means inhibition above about 24%;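 further: stimulated with the GPR7 agonist NPW; 0% = agonist plus vehicle and 100% = vehicle alone without agonist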
MCHR1 antagonist = antagonizes human MCHR1, a GPR7 antagonist counter-screen; shares compounds with GPR7 antag; MCHR1-expressing cells, fluorescence antagonist assay; inhibition, % at 4.4 µM; 2,400 tested, 62% active; AID 2148; in the data active means inhibition above about 22%;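 further: 0% = vehicle with agonist and 100% = vehicle without agonist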
The depositor's hits bear a star. In the library only some 1.9% were active in any assay of this set; here they are far more common.

Cc1ccc(NC(=O)C2CC(O)CN2C(=O)OCc2ccccc2)cc1C (configuration not stated) was read as GPR7 antag -10, NS3 helicase inh -1, pCIP destab 2 and DNA FID counter -13.
CCC(Oc1ccccc1)C(=O)Nc1ccc(S(=O)(=O)NCC2CCCO2)cc1 (configuration not stated) was read as GPR7 antag 23*, NS3 helicase inh 9, pCIP destab -3, DNA FID counter -26, HCV core dimer 1, GPR7 antag cf -13 and MCHR1 antagonist 34*.
OC1CCN(C(=S)Nc2ccc(Nc3ccccc3)cc2)CC1 was read as GPR7 antag -4, NS3 helicase inh -43, pCIP destab -14, DNA FID counter 8 and HCV core dimer -19.
`N#Cc1ccc(CN2CCN(CC(=O)NCCc3ccc(Cl)cc3Cl)CC2)cc1` gave GPR7 antag 22*, NS3 helicase inh -80, pCIP destab -21, DNA FID counter -9, HCV core dimer 1, GPR7 antag cf 31* and MCHR1 antagonist 8.
For Cc1cc(C2(c3ccc(O)c(C)c3)OC(=O)c3ccccc32)ccc1O the results were GPR7 antag -5, NS3 helicase inh -12, pCIP destab 1, DNA FID counter -7 and HCV core dimer 4.
O=C(NC1CCCCC1)C(c1ccccc1)N(Cc1cccnc1)C(=O)c1csnn1 (configuration not stated) was read as GPR7 antag 1, NS3 helicase inh -2, pCIP destab 0, DNA FID counter -34 and HCV core dimer 5.
For COC(=O)c1cc(S(=O)(=O)N2CCN(c3ccc(C(C)=O)cc3)CC2)cn1C the results were GPR7 antag 25*, NS3 helicase inh -2, pCIP destab -7, DNA FID counter -48, HCV core dimer 7, GPR7 antag cf -8 and MCHR1 antagonist 41*.
Screening CCCCCN(C(=O)CCC(=O)OCCOc1cccc(Cl)c1)c1c(N)n(CCCC)c(=O)[nH]c1=O returned HCV core dimer 1.
Screening Cc1cc(N2C(=O)C(O)=C(C(=O)c3cc4ccccc4o3)C2c2ccc(Cl)cc2)no1 (configuration not stated) returned GPR7 antag -3, NS3 helicase inh 32, pCIP destab -9, DNA FID counter -37 and HCV core dimer -4.
`NNc1ccc(Cl)c(C(=O)O)c1` gave GPR7 antag -8, NS3 helicase inh 3, pCIP destab 0, DNA FID counter 4 and HCV core dimer -1.
`OCC[C@@H]1C[C@@H](O)[C@H](O)[C@@]2(CCCCO2)O1` gave HCV core dimer 1.
Screening CN(C)N1C(N)=C(C#N)C(c2cccnc2)C2=C1CC(C)(C)CC2=O (configuration not stated) returned GPR7 antag 22*, NS3 helicase inh 7, pCIP destab -7, DNA FID counter 0, HCV core dimer -7, GPR7 antag cf -18 and MCHR1 antagonist -11.
Screening COc1ccc(N(C)S(=O)(=O)c2cccc(C(=O)NC3=NCCS3)c2)cc1 returned GPR7 antag 11, NS3 helicase inh -9, pCIP destab -11, DNA FID counter -12 and HCV core dimer -2.
`CCOCCOC(=O)c1[nH]c2c(c1C)C(=O)CC(c1ccccc1)C2` (configuration not stated) gave GPR7 antag 15, NS3 helicase inh -4, pCIP destab -15, DNA FID counter -26 and HCV core dimer 1.
CCCCCc1nnc(NC(=O)OCCC)s1 was read as GPR7 antag 2, NS3 helicase inh 2, pCIP destab -15, DNA FID counter -17 and HCV core dimer 3.
For Cc1nc(N2N=C(c3ccc(Cl)cc3)CC2c2ccco2)sc1C(=O)N(C)C (configuration not stated) the results were GPR7 antag -17, NS3 helicase inh 6, pCIP destab -17, DNA FID counter -28 and HCV core dimer 10.
Screening O=C(CSc1cccc(C(F)(F)F)c1)N1CCN(S(=O)(=O)c2ccccc2)CC1 returned GPR7 antag 34*, NS3 helicase inh 5, pCIP destab 0, DNA FID counter -29, HCV core dimer 4, GPR7 antag cf 3 and MCHR1 antagonist 6.
`O=C(NNC1CC(=O)N(c2ccccc2)C1=O)c1ccco1` (configuration not stated) gave GPR7 antag -13, NS3 helicase inh -7, pCIP destab 5, DNA FID counter -6 and HCV core dimer 1.
For CCOc1ccc(S(=O)(=O)Nc2cc(OC)ccc2OC)cc1 the results were GPR7 antag 23*, NS3 helicase inh -13, pCIP destab -17, DNA FID counter -11, HCV core dimer 0, GPR7 antag cf 18 and MCHR1 antagonist 34*.
CN1CCCC(CN2c3ccccc3Sc3ccccc32)C1 (configuration not stated) was read as GPR7 antag 35*, NS3 helicase inh -98, pCIP destab -14, DNA FID counter 18, HCV core dimer -6, GPR7 antag cf 51* and MCHR1 antagonist 34*.
`CCN(CC)CCSc1nc2ccccc2c(=S)n1-c1ccccc1` gave GPR7 antag 40*, NS3 helicase inh -70, pCIP destab 2, DNA FID counter 45*, HCV core dimer -4, GPR7 antag cf 40* and MCHR1 antagonist 39*.
Screening CCOC(=O)CNC(=S)N(CCCN1CCCCC1)Cc1cccs1 returned GPR7 antag 35*, NS3 helicase inh 1, pCIP destab 9, DNA FID counter 23, HCV core dimer -6, GPR7 antag cf 9 and MCHR1 antagonist 16.
CCCCC1CCC(C(=O)NCC(c2ccco2)N2CCOCC2)CC1 (configuration not stated) was read as GPR7 antag -2, NS3 helicase inh -3, pCIP destab 0, DNA FID counter -51 and HCV core dimer 2.
Screening COc1ccc(-c2nc(SCC(=O)NC3CCCCC3)n[nH]2)cc1 returned GPR7 antag 23*, NS3 helicase inh 15, pCIP destab -16, DNA FID counter -26, GPR7 antag cf -22 and MCHR1 antagonist 35*.
`CCC(C)(C(=O)NC1CCCC1)N(Cc1cccs1)C(=O)c1ccc2c(c1)OCO2` (configuration not stated) gave GPR7 antag 29*, NS3 helicase inh 17, pCIP destab -6, DNA FID counter -31, HCV core dimer -6, GPR7 antag cf 29* and MCHR1 antagonist 25*.
O=C(Oc1ccc(C(=S)N2CCOCC2)cc1)c1ccccc1 was read as GPR7 antag 42*, NS3 helicase inh 0, pCIP destab -4, DNA FID counter -17, HCV core dimer -1, GPR7 antag cf 26* and MCHR1 antagonist 15.

Screens from PubChem.
